Activity, IC50 and DC50 data for one compound are collected here from ChEMBL document CHEMBL4602651, “Development of selective mono or dual PROTAC degrader probe of CDK isoforms” (Eur J Med Chem, 2020).

Molecules are shown by their SMILES. Activity calls are given as the source filed them. No cut-off for these calls is given here.

The target of test [1] is T1, Protein cereblon/Cyclin-dependent kinase 2/Cyclin-dependent kinase 9 (Homo sapiens, UniProt P24941+P50750+Q96SW2). The experiment in a line: Protac activity at CRBN/CDK2/CDK9 in AR-negative human PC3 cells assessed as induction of CDK2 protein degradation at 1 uM after 12 hrs by Western blot analysis. In kind it is cell-based. The conditions noted are these: PC-3. In a few lines:
(§1)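 PC-3 cells (5 × 10^5 per well) treated 12 h at single concentrations (50 nM, 500 nM, 1, 5 or 30 µM). RIPA lysates (50 µg) run on 10% SDS-PAGE and immunoblotted for CDK2, CDK5, CDK9 with β-tubulin loading control, then detected by chemiluminescence. Band intensities quantified densitometrically.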
(A western blot detects proteins with antibodies after separation by electrophoresis.)

Test [2] concerns the target Protein cereblon/Cyclin-dependent kinase 9 (Homo sapiens) (UniProt P50750+Q96SW2). The experiment in a line: Protac activity at CRBN/CDK9 in AR-negative human PC3 cells assessed as induction of CDK9 protein degradation at 50 nM after 12 hrs by Western blot analysis. In kind it is cell-based. The settings on record: PC-3. In a few lines:
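PC-3 cells (DMEM/F12 1:1, 10% FBS, 1% pen/strep, 37 °C, 5% CO2) plated at 5 × 10^5 per well, exposed to compound for 12 h. RIPA lysates with protease inhibitors; 50 µg total protein run on 10% SDS-PAGE, transferred to PVDF, blocked in 5% milk/TBS-T. Probed with anti-CDK9 (1/1000), β-tubulin loading control, HRP secondary, chemiluminescence; bands scored as degradation detected or not.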

The test system of test [3] is PC-3. The experiment in a line: Antiproliferative activity against AR-negative human PC3 cells assessed as reduction in cell viability after 5 days by CCK8 assay. In kind it is functional, cell-based. The conditions noted are these: PC-3, 120 h. In a few lines: (§2)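 Cells seeded at 3 × 10^3 per well for 24 h, then dosed in 10-point, 3-fold serial dilution from 10 µM. CCK-8 added after 5 days, 4 h at 37 °C, absorbance at 450 nm. IC50 averaged from three separate determinations (at least two independent runs, duplicate wells). PC-3 grown in DMEM/F12 (1:1), LO2 in RPMI 1640, both with 10% FBS.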
In general terms: Tetrazolium assays rely on reduction of a dye to a coloured formazan, in cell work by metabolically active cells.

Test [4] deals with T1, Protein cereblon/Cyclin-dependent kinase 2/Cyclin-dependent kinase 9. Description: Protac activity at CRBN/CDK2/CDK9 in AR-negative human PC3 cells assessed as induction of CDK2 protein degradation after 24 hrs by Western blot analysis. In kind it is cell-based. Put shortly:
(§3)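 PC-3 cells exposed to a degrader concentration series, then immunoblotted for CDK2 and CDK9 versus β-tubulin. The figure legend gives 24 h exposure. DC50 taken as mean of 2 determinations from densitometry.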

Test [5] shares this target. The experiment in a line: Protac activity at CRBN/CDK2/CDK9 in AR-negative human PC3 cells assessed as induction of CDK9 protein degradation after 24 hrs by Western blot analysis. In kind it is cell-based. Put shortly: as §3
Test [6] has the same target. The experiment in a line: Protac activity at CRBN/CDK2/CDK9 in AR-negative human PC3 cells assessed as induction of CDK9 protein degradation at 500 nM after 4 hrs by Western blot analysis relative to control. In kind it is cell-based. The settings on record: PC-3. Put shortly:
(§4)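 PC-3 cells treated with 500 nM degrader for varying times. Lysates blotted for CDK2, CDK4, CDK6, CDK9, c-Myc and Mcl-1, each at 1/1000 primary antibody, with β-tubulin reference and chemiluminescent detection.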

Test [7] shares this target. The experiment in a line: Protac activity at CRBN/CDK2/CDK9 in AR-negative human PC3 cells assessed as reduction in c-Myc protein expression at 500 nM measured after 2 to 24 hrs by Western blot analysis. It is filed as cell-based. The conditions noted are these: PC-3. In a few lines:
as §4

For test [8] the target is unchanged. Description: Protac activity at CRBN/CDK2/CDK9 in AR-negative human PC3 cells assessed as CDK2 degradation at 250 nM preincubated with proteasome inhibitor MG132 for 2 hrs and measured after 8 hrs by Western blot analysis. The settings on record: PC-3. In kind it is cell-based. In a few lines:
(§5)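 PC-3 cells pretreated 2 h with 5 µM DMSO, FN-1501, pomalidomide or MG-132, then exposed to degrader at 250 nM for 8 h. Lysates probed for CDK2 and CDK9, β-tubulin as loading control. 50 µg protein per lane, 10% SDS-PAGE, chemiluminescent detection.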

Test [9] has as its system L02. The experiment in a line: Cytotoxicity against human LO2 cells assessed as reduction in cell viability after 5 days by CCK-8 assay. It is filed as cell-based. The conditions noted are these: L02, 120 h. Put shortly:
as §2

Test [10] concerns the target CDK9/cyclin T1 (Homo sapiens, UniProt P50750). Description: Inhibition of tracer K10 binding to NanoLuc-CDK9/Cyclin T1 (unknown origin) expressed in human HEK293 cells after 1 hr in presence of ATP by NanoBRET assay. It is filed as cell-based. Put shortly: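 Cell-based target engagement run by a contract lab. HEK293 cells pretreated with NanoBRET Tracer K-10, then exposed to compound for 1 h with 10 µM ATP, and BRET signal read. 10-point, 3-fold dilutions from 1 µM. Staurosporine reference used 4-fold dilutions from 20 µM. IC50 from sigmoidal dose-response fit.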
In general terms: BRET reads energy transfer from a luciferase to a nearby fluorophore.

Test [11] deals with T1, Protein cereblon/Cyclin-dependent kinase 2/Cyclin-dependent kinase 9. The experiment in a line: Protac activity at CRBN/CDK2/CDK9 in human MCF7 cells assessed as CDK2 degradation at 0.25 to 10 uM after 12 hrs by Westernblot analysis. In kind it is cell-based. In a few lines: (§6)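 22Rv1, HCT-116 (RPMI 1640, 10% FBS) and MCF-7 cells treated with degrader at indicated concentrations for 12 h. CDK2 and CDK9 blotted with β-tubulin loading control.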

For test [12] the target is unchanged. Description: Protac activity at CRBN/CDK2/CDK9 in human HCT116 cells assessed as CDK2 degradation at 0.25 to 10 uM after 12 hrs by Westernblot analysis. It is filed as cell-based. The conditions noted are these: HCT-116. In a few lines:
as §6

The test system of test [13] is PC-3. Description: Induction of cell cycle arrest in human PC3 cells assessed as accumulation at G0/G1 phase at 250 nM after 48 hrs by propidium iodide staining based flow cytometry (reference value: 59.80%). It is filed as functional.
The subject of test [14] is PC-3. Description: Induction of cell cycle arrest in human PC3 cells assessed as accumulation at S phase at 1 uM after 48 hrs by propidium iodide staining based flow cytometry (reference value: 17.96%). In kind it is functional.
Test [15] has as its system PC-3. Description: Induction of cell cycle arrest in human PC3 cells assessed as accumulation at G2/M phase at 1 uM after 48 hrs by propidium iodide staining based flow cytometry (reference value: 22.24%). It is filed as functional.
Test [16] has as its system PC-3. Description: Induction of cell cycle arrest in human PC3 cells assessed as accumulation at G2/M phase at 3 uM after 48 hrs by propidium iodide staining based flow cytometry (reference value: 22.24%). In kind it is functional.
Test [17] relates to PC-3. The experiment in a line: Antiproliferative activity against AR-negative human PC3 cells at 2 uM after 24 hrs by CFSE dye based flow cytometry. In kind it is functional, cell-based. In a few lines:
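PC-3 cells treated 24 h at 2 µM alongside DMSO control. Single-cell suspension labelled with CFSE (final 5 µM) for 15 min at room temperature in the dark, then proliferation read by flow cytometry.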

Test [18] concerns the target T1, Protein cereblon/Cyclin-dependent kinase 2/Cyclin-dependent kinase 9. Description: Protac activity at CRBN/CDK2/CDK9 in AR-negative human PC3 cells assessed as reduction in Mcl-1 protein expression at 500 nM measured after 2 to 24 hrs by Western blot analysis. It is filed as cell-based. The conditions noted are these: PC-3. In a few lines: as §4
The target is the same in test [19]. Description: Protac activity at CRBN/CDK2/CDK9 in AR-negative human PC3 cells assessed as CDK9 degradation at 250 nM preincubated with pomalidomide for 2 hrs and measured after 8 hrs by Western blot analysis. In kind it is cell-based. The conditions noted are these: PC-3. In a few lines: as §5
Test [20] has the same target. The experiment in a line: Protac activity at CRBN/CDK2/CDK9 in human MCF7 cells assessed as CDK9 degradation at 0.25 to 10 uM after 12 hrs by Westernblot analysis. In kind it is cell-based. Put shortly:
as §6

For test [21] the target is unchanged. Description: Protac activity at CRBN/CDK2/CDK9 in AR-negative human PC3 cells assessed as induction of CDK9 protein degradation at 30 uM after 12 hrs by Western blot analysis. It is filed as cell-based. The settings on record: PC-3. Put shortly: as §1

Chain of Protein cereblon/Cyclin-dependent kinase 9 (Homo sapiens) (P50750 whole entry, looked up): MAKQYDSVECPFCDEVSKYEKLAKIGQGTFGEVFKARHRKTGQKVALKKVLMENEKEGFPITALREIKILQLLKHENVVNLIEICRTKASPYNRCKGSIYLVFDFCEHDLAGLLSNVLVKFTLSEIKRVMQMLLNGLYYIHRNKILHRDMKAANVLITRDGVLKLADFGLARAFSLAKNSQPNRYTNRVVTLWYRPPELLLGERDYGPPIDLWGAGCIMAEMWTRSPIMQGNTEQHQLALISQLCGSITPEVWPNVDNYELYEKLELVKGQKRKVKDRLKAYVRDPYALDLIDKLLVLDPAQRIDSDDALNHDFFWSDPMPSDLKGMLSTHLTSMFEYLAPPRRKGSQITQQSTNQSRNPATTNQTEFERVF
Chain of Protein cereblon/Cyclin-dependent kinase 9 (Homo sapiens) (Q96SW2 whole entry, looked up): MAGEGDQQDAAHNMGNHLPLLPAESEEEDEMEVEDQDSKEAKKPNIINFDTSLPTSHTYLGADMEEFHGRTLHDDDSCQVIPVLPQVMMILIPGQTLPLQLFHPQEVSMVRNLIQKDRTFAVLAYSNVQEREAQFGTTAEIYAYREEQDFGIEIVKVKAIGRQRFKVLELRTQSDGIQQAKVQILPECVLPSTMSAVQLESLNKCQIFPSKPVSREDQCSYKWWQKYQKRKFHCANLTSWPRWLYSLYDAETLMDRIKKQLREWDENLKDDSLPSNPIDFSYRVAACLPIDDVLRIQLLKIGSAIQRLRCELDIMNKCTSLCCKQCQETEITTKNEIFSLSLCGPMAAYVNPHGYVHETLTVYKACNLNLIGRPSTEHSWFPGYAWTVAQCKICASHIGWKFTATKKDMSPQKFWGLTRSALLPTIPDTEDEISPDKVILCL
Chain of CDK9/cyclin T1 (O60563 whole entry): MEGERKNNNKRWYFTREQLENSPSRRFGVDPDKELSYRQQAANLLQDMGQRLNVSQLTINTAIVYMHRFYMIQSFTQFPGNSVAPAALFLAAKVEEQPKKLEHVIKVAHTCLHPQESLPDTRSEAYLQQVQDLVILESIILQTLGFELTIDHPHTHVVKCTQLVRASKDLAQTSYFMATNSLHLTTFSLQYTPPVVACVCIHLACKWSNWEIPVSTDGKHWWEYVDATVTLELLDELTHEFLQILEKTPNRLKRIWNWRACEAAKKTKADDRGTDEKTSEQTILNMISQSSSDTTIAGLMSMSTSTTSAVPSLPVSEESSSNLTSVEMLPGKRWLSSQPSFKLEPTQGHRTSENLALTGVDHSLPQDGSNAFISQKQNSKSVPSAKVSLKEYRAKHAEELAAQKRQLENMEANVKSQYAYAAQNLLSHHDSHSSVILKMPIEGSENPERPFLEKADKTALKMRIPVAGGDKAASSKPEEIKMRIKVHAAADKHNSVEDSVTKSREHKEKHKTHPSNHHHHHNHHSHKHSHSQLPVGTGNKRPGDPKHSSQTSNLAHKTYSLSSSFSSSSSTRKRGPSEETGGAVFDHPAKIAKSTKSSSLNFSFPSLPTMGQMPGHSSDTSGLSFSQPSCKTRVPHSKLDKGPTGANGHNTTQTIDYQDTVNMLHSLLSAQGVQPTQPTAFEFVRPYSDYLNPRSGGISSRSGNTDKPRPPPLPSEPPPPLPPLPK
Chain of CDK9/cyclin T1 (P50750 whole entry): as the sequence (P50750 whole entry, looked up) above

By IC50 is commonly meant the concentration at which inhibition is half-maximal. Broadly, the DC50 is the concentration giving 50% degradation. For the compound `O=C(CCC(=O)N1CCN(Cc2ccc(NC(=O)c3n[nH]cc3Nc3ncnc4[nH]ccc34)cc2)CC1)NCCNc1cccc2c1C(=O)N(C1CCC(=O)NC1=O)C2=O` (stereo not drawn), the outcome in test [1], in test [2], in test [7], in test [11], in test [12] and in [17] was Active. Also, the result in [18], in test [20] and in [21] was Active. The IC50 in test [3] turned out to be 0.12 µM; in test [9], 7.99 µM; in test [10], 0.0145 µM. Further, the Activity entry in [4] (PC-3) was “Dose-dependent effect”; in test [5] (PC-3) it was “Dose-dependent effect”; in test [6] it was above 80%; in [13], 50.15%; in test [14] it was 9.23%; in [15], 36.82%. In addition, in test [16], the Activity amounted to 36%. The DC50 in test [4] (pc-3) was found to be 0.062 µM; in test [5] (pc-3), 0.033 µM. The outcome in [8] and in test [19] was inactive.
